# Calls of active or inactive are those of the source. No cut-off for these calls is given here.
# Tests used:
# [1] = species on record: Oryctolagus cuniculus; assay: Negative inotropic activity in perfused rabbit left atrium assessed as stroke volume at 10 uM; assay type: functional, tissue-based; details: Cardiac atrium
# Summary of the method: (§1)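 Field-stimulated at a fixed 1.5 Hz, 60 min stabilization. Single dose, DMSO-dissolved and buffer-diluted, applied after a control circulation; 12-min circulations. Stroke volume read from the cannula water column at end diastole every 2 min, reported as mean % increase.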
# [2] = Chronotropic effect in perfused rabbit left atrium assessed as heart rate at 10 uM by electrocardiogram analysis (Rvb= 146.80 +/- 0.09 Hz); assay type: functional, Oryctolagus cuniculus, Cardiac atrium
# [3] = Positive inotropic activity in perfused rabbit left atrium assessed as increase in stroke volume at 10 uM; assay type: functional, Oryctolagus cuniculus, Cardiac atrium; summary of the method: as §1
# [4] = species on record: Oryctolagus cuniculus; assay: Positive inotropic activity in perfused rabbit left atrium assessed as increase in stroke volume at 10 uM/L; assay type: functional, tissue-based; details: Cardiac atrium, TDE = time-dependent effect; summary of the method: as §1
# [5] = Chronotropic effect in perfused rabbit left atrium assessed as heart rate at 10 uM by electrocardiogram analysis (Rvb= 152.20 +/- 0.42 Hz); assay type: functional, Oryctolagus cuniculus, Cardiac atrium
SMILES,Activity [1],Activity [3] [%],also measured
O=C(CN1CCN(Cc2ccc(F)cc2)CC1)Nc1ccc2c(c1)OCC(=O)N2,Active,–,–
O=C(CN1CCN(Cc2c(Cl)cccc2Cl)CC1)Nc1ccc2c(c1)OCC(=O)N2,Active,–,–
O=C(CN1CCN(Cc2ccc3cc(OCc4cccc(Cl)c4)ccc3c2)CC1)Nc1ccc2c(c1)OCC(=O)N2,Active,–,–
O=C(CN1CCN(Cc2ccccc2F)CC1)Nc1ccc2c(c1)OCC(=O)N2,–,4.29,Activity [2]: 139.1 Hz; Activity [4]: tde
Cc1[nH]c(=O)c(C#N)cc1-c1ccncc1 [MILRINONE],–,1.67,–
O=C(CN1CCN(Cc2ccc(Cl)cc2)CC1)Nc1ccc2c(c1)OCC(=O)N2,Active,–,–
Cc1ccc(COc2ccc3cc(CN4CCN(CC(=O)Nc5ccc6c(c5)OCC(=O)N6)CC4)ccc3c2)cc1,Active,–,–
Cc1ccc(CN2CCN(CC(=O)Nc3ccc4c(c3)OCC(=O)N4)CC2)cc1,–,5.09,Activity [5]: 142.2 Hz; Activity [4]: tde
O=C(CN1CCN(Cc2ccc3c(c2)OCO3)CC1)Nc1ccc2c(c1)OCC(=O)N2,Active,–,–
COc1ccc(CN2CCN(CC(=O)Nc3ccc4c(c3)OCC(=O)N4)CC2)cc1,Active,–,–
COc1ccc(COc2ccc3cc(CN4CCN(CC(=O)Nc5ccc6c(c5)OCC(=O)N6)CC4)ccc3c2)cc1,Active,–,–
O=C(CN1CCN(Cc2ccccc2Br)CC1)Nc1ccc2c(c1)OCC(=O)N2,–,1.43,–
O=C(CN1CCN(Cc2ccccc2)CC1)Nc1ccc2c(c1)OCC(=O)N2,Active,–,–
O=C(CN1CCN(Cc2cccc(Cl)c2)CC1)Nc1ccc2c(c1)OCC(=O)N2,Active,–,–
O=C(CN1CCN(Cc2ccc3cc(OCc4ccccc4)ccc3c2)CC1)Nc1ccc2c(c1)OCC(=O)N2,Active,–,–
COc1cccc(CN2CCN(CC(=O)Nc3ccc4c(c3)OCC(=O)N4)CC2)c1,–,3.23,–
